These results are taken from ChEMBL document CHEMBL1149583, “Effects of oxygen-sulfur substitution on glycosaminoglycan-priming naphthoxylosides” (Bioorg Med Chem, 2007).

In data set [1] the test system is CHO. Put plainly: Antiproliferative activity against heparan sulfate deficient […] CHO cells. To be noted: chinese hamster. In kind it is cell-based, Cricetulus griseus.
Data set [2] relates to CHO. In words: Antiproliferative activity against […] CHO cells. The data set is classed as cell-based, Cricetulus griseus. To be noted: chinese hamster.
The test system of another data set is T-24. Put plainly: Antiproliferative activity against human T24 cells after 96 hrs by crystal violet method. The data set is classed as functional. As to conditions: T-24, 96 h, read-out: ED50 (the source's name); call rule not given here. The procedure, abridged:
(§1)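 Seeded at 3000 cells/well (T24) or 5000 cells/well (HFL-1) in DMEM with insulin 10 ng/mL, transferrin 25 ng/mL and 10% FCS. After 4 h, moved to serum-free Ham's F-12 with insulin/transferrin for 24 h. Grown with 10 ng/mL EGF plus xyloside at 25–500 µM for 96 h total. Fixed in 1% glutaraldehyde, stained with 0.1% crystal violet, Triton-lysed, read at A600. ED50 taken relative to untreated controls.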

A short description of data set [3]: Antiproliferative activity against human HFL1 cells after 96 hrs by crystal violet method. The data set is classed as cell-based. As to conditions: read-out: ED50. The procedure, abridged: as §1

Regarding `Oc1ccc2cc(O[C@@H]3OC[C@@H](O)[C@H](O)[C@H]3O)ccc2c1`, the Activity entry is on record as “Not Active” in the data set on CHO [1] and “Toxic” with CHO [2]. Besides, the EC50 with T-24 worked out at 50 µM.
For `O[C@@H]1[C@@H](O)[C@H](Oc2ccc(S)c3ccccc23)OC[C@H]1O`, in data set [3], the GI50 at 96 h amounted to 70 µM. For the same compound, the EC50 in the data set with T-24 was 55 µM.
Take `O[C@@H]1[C@@H](O)[C@H](Oc2cccc3cccc(S)c23)OC[C@H]1O`: in data set [3], the GI50 at 96 h stood at 60 µM. The EC50 in the data set on T-24 worked out at 45 µM.
On to `O[C@@H]1[C@@H](O)[C@H](Oc2cc3ccccc3cc2S)OC[C@H]1O`, for which the GI50 at 96 h in data set [3] is 60 µM. Moreover, the EC50 in the data set with T-24 came to 145 µM.
Consider `O[C@@H]1[C@@H](O)[C@H](Oc2ccc3ccc(S)cc3c2)OC[C@H]1O`, for which, in data set [3], the GI50 at 96 h amounted to 100 µM. In the data set on T-24, the EC50 turned out to be 360 µM.
Turning to `Oc1ccc(S[C@@H]2OC[C@@H](O)[C@H](O)[C@H]2O)c2ccccc12`, the GI50 at 96 h in data set [3] amounted to 130 µM. In the data set on T-24, the EC50 amounted to 160 µM.
As for `Oc1cccc2cccc(S[C@@H]3OC[C@@H](O)[C@H](O)[C@H]3O)c12`, the GI50 at 96 h in data set [3] stood at 120 µM. The EC50 in the data set on T-24 was determined as 225 µM.
In the same order, the values of `Oc1cc2ccccc2cc1S[C@@H]1OC[C@@H](O)[C@H](O)[C@H]1O` are 100 µM and 260 µM.
On to `Oc1ccc2ccc(S[C@@H]3OC[C@@H](O)[C@H](O)[C@H]3O)cc2c1`, for which the GI50 at 96 h in data set [3] was 125 µM. The EC50 in the data set with T-24 amounted to 230 µM.
In the case of `CCCSc1cccc2c(O[C@@H]3OC[C@@H](O)[C@H](O)[C@H]3O)cccc12`, the GI50 at 96 h in data set [3] came to 20 µM. Further, the EC50 in the data set with T-24 came to 40 µM.
As for `CCCSc1cccc2cccc(O[C@@H]3OC[C@@H](O)[C@H](O)[C@H]3O)c12`, the GI50 at 96 h in data set [3] was found to be 100 µM. The EC50 in the data set with T-24 amounted to 155 µM.
As for `CCCSc1ccc2cc(O[C@@H]3OC[C@@H](O)[C@H](O)[C@H]3O)ccc2c1`, in data set [3], the GI50 at 96 h turned out to be 30 µM. In the data set with T-24, the EC50 is 40 µM.
The matching figures for `CCCSc1ccc2ccc(O[C@@H]3OC[C@@H](O)[C@H](O)[C@H]3O)cc2c1`: 25 µM and 60 µM.
In the same order, the values of `CCCSc1cc2ccccc2cc1O[C@@H]1OC[C@@H](O)[C@H](O)[C@H]1O` are 30 µM and 70 µM.
Regarding `O[C@@H]1[C@@H](O)[C@H](Oc2cccc3c(S)cccc23)OC[C@H]1O`, the GI50 at 96 h in data set [3] turned out to be 60 µM. Further, the EC50 in the data set with T-24 is 110 µM.
Turning to `O[C@@H]1[C@@H](O)[C@H](Oc2ccc3cc(S)ccc3c2)OC[C@H]1O`, the GI50 at 96 h in data set [3] came to 60 µM. Also, the EC50 in the data set on T-24 amounted to 135 µM.
`Oc1cccc2c(S[C@@H]3OC[C@@H](O)[C@H](O)[C@H]3O)cccc12`: the GI50 at 96 h in data set [3] turned out to be 135 µM. The EC50 with T-24 was 320 µM.
On to `Oc1ccc2cc(S[C@@H]3OC[C@@H](O)[C@H](O)[C@H]3O)ccc2c1`, for which the GI50 at 96 h in data set [3] came out at 145 µM. Also, in the data set with T-24, the EC50 turned out to be 355 µM.
In the same order, the values of `CCCSc1ccc(O[C@@H]2OC[C@@H](O)[C@H](O)[C@H]2O)c2ccccc12` are 30 µM and 30 µM.
